In ChEMBL document CHEMBL3616374, “Structure-Activity Relationship Studies of Orally Active Antimalarial 2,4-Diamino-thienopyrimidines” (J Med Chem, 2015):
In brackets after ≈: the same amount, converted by molar mass.

Columns and labels:
[1] = system: Plasmodium falciparum; assay: Antiplasmodial activity against multidrug-resistant Plasmodium falciparum K1 by [3H]-hypoxanthine incorporation assay; assay type: functional, organism-based
In short: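 In vitro IC50 against the multidrug-resistant K1 strain of P. falciparum. Chloroquine and artesunate were run as reference drugs in every experiment. Values are means of ≥2 independent experiments.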

[2] = system: Plasmodium falciparum; assay: Antiplasmodial activity against multidrug-sensitive Plasmodium falciparum NF54 by [3H]-hypoxanthine incorporation assay; assay type: functional, organism-based
In short: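 IC50 against P. falciparum NF54 was run with chloroquine and artesunate as reference drugs in every experiment. Values are the mean of at least 2 independent experiments.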

[3] = Solubility of the compound in 0.01 M HCl at pH 2; assay type: physicochemical
In short: (§1)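 Solubility was measured by a scaled-down shake flask method.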

[4] = Solubility of the compound in phosphate buffer at pH 6.5; assay type: physicochemical; in short: as §1
[5] = Degradation half-life in human liver microsomes at 0.1 uM by LC-MS/MS analysis; assay type: ADME
[6] = Intrinsic clearance in human liver microsomes assessed per mg of protein at 0.1 uM by LC-MS/MS analysis; assay type: ADME; conditions: read-out: CLH
[7] = Metabolic stability of the compound in human liver microsomes at 0.1 uM after 30 mins by LC-MS/MS analysis; assay type: ADME; conditions: read-out: Stability
In short: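 A one-point microsomal stability assay was used, expressed as the percentage of parent compound remaining after 30 min incubation.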

[8] = system: Mus musculus; assay: Acute toxicity in GFP-transfected Plasmodium berghei ANKA infected NMRI mouse at 50 mg/kg, po qd for 4 days; assay type: organism-based; conditions: in vivo, 96 h
In short: (§2)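 P. berghei-infected mice dosed orally at 50 mg/kg once daily for 4 days. Compound was dissolved or suspended in a standard non-solubilizing HPMC suspension vehicle. Mice were watched for acute toxicity after dosing. Parasitemia reduction was calculated against untreated infected controls, and survival was recorded as mean survival time in days.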

[9] = system: Plasmodium berghei; assay: Antimalarial activity against GFP-transfected Plasmodium berghei ANKA infected in NMRI mouse assessed as mean survival time at 50 mg/kg, po qd for 4 days by flow cytometry analysis; assay type: functional; in short: as §2
[10] = Partition coefficient, log D of the compound at pH 7.4 by HPLC chromatographic method; assay type: physicochemical; conditions: octanol/water
In short: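 logD was estimated by HPLC-DAD-MS.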

[11] = system: Plasmodium berghei; assay: Antimalarial activity against GFP-transfected Plasmodium berghei ANKA infected in NMRI mouse assessed as reduction of parasitemia in blood at 50 mg/kg, po qd for 4 days by flow cytometry analysis; assay type: functional; set-up: scale not given: the % may be the effect or the level left
In short: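 In P. berghei-infected mice, compound was dissolved or suspended in a standard non-solubilizing HPMC suspension vehicle and given orally once daily for 4 days (4 × 50 mg/kg). Parasitemia reduction was expressed as % relative to untreated control mice. Mean survival time in days was also recorded.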

[12] = AUC (0 to 24 hrs) in BALB/C mouse at 50 mg/kg, po; assay type: ADME, organism-based; set-up: time < 24 hr, dose 50 mg/kg, route oral; conditions: in vivo
[13] = Cmax in BALB/C mouse at 50 mg/kg, po; assay type: ADME, organism-based; set-up: dose 50 mg/kg, route oral; conditions: in vivo
[14] = system: Vero; assay: Cytotoxicity against African green monkey Vero cells after 48 hrs by MTT assay; assay type: cell-based; conditions: chlorocebus sabaeus
[15] = system: Mus musculus; assay: Dose normalized AUC (0 to 5 hrs) in BALB/C mouse at 50 mg/kg, po; assay type: ADME, organism-based; conditions: in vivo
[16] = Selectivity index ratio of IC50 for African green monkey Vero cells to IC50 for Plasmodium falciparum NF54; assay type: functional
[17] = target: Voltage-gated inwardly rectifying potassium channel KCNH2 (Homo sapiens, UniProt Q12809); assay: Inhibition of human ERG expressed in CHO cells by patch clamp electrophysiology assay; assay type: cell-based
Sequence of Voltage-gated inwardly rectifying potassium channel KCNH2 (Q12809 whole entry): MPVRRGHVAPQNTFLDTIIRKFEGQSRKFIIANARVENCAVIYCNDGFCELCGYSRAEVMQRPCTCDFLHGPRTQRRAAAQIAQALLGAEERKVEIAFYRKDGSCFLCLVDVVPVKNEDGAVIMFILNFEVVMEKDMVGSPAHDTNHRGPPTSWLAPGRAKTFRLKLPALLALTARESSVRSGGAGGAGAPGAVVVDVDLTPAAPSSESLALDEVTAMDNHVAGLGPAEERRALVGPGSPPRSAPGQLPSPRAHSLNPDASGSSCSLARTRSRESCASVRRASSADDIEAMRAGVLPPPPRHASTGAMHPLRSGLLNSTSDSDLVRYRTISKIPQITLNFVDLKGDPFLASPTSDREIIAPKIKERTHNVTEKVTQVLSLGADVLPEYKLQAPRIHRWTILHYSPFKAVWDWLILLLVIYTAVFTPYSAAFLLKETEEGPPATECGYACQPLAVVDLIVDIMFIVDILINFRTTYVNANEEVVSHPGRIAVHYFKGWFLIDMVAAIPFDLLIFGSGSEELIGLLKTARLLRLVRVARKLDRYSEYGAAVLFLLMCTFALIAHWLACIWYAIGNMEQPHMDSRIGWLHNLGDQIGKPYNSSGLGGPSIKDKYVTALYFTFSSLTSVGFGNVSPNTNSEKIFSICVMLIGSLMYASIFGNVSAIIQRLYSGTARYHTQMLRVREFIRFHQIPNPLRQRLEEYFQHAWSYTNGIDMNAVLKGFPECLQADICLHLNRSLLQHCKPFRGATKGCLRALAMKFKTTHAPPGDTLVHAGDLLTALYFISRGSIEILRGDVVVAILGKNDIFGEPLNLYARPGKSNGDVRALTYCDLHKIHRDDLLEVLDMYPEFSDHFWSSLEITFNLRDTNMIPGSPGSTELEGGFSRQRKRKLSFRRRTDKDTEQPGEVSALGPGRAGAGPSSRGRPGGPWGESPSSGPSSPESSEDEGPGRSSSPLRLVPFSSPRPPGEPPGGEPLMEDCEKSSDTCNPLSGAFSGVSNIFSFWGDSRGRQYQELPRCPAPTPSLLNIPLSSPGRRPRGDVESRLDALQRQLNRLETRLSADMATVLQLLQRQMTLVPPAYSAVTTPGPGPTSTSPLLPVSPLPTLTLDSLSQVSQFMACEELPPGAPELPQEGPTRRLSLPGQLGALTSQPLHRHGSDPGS

SMILES | IC50 [1] | IC50 [2] | solubility [3] | solubility [4] | remaining at 0.5 h, 0.1 µM [7] | further results
CNc1nc(NC2CC2)c2sc(-c3ccc(C(F)(F)F)cc3)cc2n1 | 447 nM | 137 nM | 120 µg/mL (≈ 329 µM) | < 5 µg/mL |  | half-life at 0.1 µM [5]: 1.15 h; microsomal CLint at 0.1 µM [6]: 25.2 µL/min/mg
CNc1nc(NCCN2CCNCC2)c2sc(-c3ccc(C(F)(F)F)cc3)cc2n1 | 37 nM | 34 nM | 203 µg/mL (≈ 465 µM) | 115 µg/mL (≈ 263 µM) | 100% | 
CNc1nc(Nc2cccc(C(N)=O)c2)c2sc(-c3ccc(C(F)(F)F)cc3)cc2n1 | 113 nM | 52 nM | 85 µg/mL (≈ 192 µM) | 8 µg/mL (≈ 18 µM) | 83% | 
Nc1nc(N2CCC(O)CC2)c2sc(-c3ccc(C(F)(F)F)cc3)cc2n1 |  | > 2540 nM |  |  |  | 
CNc1nc(NCCCN)c2sc(-c3ccc(C(F)(F)F)cc3)cc2n1 | > 2610 nM | > 2610 nM |  |  |  | 
CNc1nc(OCCCN(C)C)c2sc(-c3ccc(C(F)(F)F)cc3)cc2n1 | > 2440 nM | 1830 nM | 174 µg/mL (≈ 424 µM) | 174 µg/mL (≈ 424 µM) |  | 
Nc1nc(NC2CCNCC2)c2sc(-c3ccc(C(F)(F)F)cc3)cc2n1 | 24 nM | 25 nM | 168 µg/mL (≈ 427 µM) | 168 µg/mL (≈ 427 µM) | 100% | Activity [8]: Non-toxic; MSD [9]: 7 days; chromatographic logD [10]: 2.4; half-life at 0.1 µM [5]: > 2.5 h; microsomal CLint at 0.1 µM [6]: < 11.6 µL/min/mg; Activity [11]: 78%
CNc1nc(NC2CCNCC2)c2sc(-c3ccc(C(F)(F)F)cc3)cc2n1 | 24 nM | 19 nM | 218 µg/mL (≈ 535 µM) | 147 µg/mL (≈ 361 µM) | 84% | Activity [8]: Non-toxic; AUC(0-t) at 24 h [12]: 25 µM·h; Cmax [13]: 2470 nM; MSD [9]: 12 days; Activity [14]: Non-toxic; AUC/dose [15]: 4.24 min.ug/ml/(mg/kg); Ratio IC50 [16]: >100; Activity [11]: 99.7%
CN(C)CCCNc1nc(Cl)nc2cc(-c3ccc(C(F)(F)F)cc3)sc12 |  | 1080 nM |  |  |  | 
CN(C)CCCNc1nc(NCc2ccccc2)nc2cc(-c3ccc(C(F)(F)F)cc3)sc12 |  | 42 nM | 208 µg/mL (≈ 428 µM) | < 5 µg/mL | 100% | 
CN(C)CCCNc1ncnc2cc(-c3ccc(C(F)(F)F)cc3)sc12 |  | 500 nM | 209 µg/mL (≈ 549 µM) | 205 µg/mL (≈ 539 µM) | 91% | 
Nc1nc(NC2CCOCC2)c2sc(-c3ccc(C(F)(F)F)cc3)cc2n1 |  | 451 nM | < 5 µg/mL | < 5 µg/mL | 98% | IC50 [17]: 700 nM
CN(C)CCCNc1nc(N)nc2cc(-c3ccc(C(F)(F)F)cc3)sc12 |  | 57 nM | 210 µg/mL (≈ 531 µM) | 148 µg/mL (≈ 374 µM) | 94% | half-life at 0.1 µM [5]: 1.73 h; microsomal CLint at 0.1 µM [6]: 16.9 µL/min/mg
Nc1nc(NC2CCCCC2)c2sc(-c3ccc(C(F)(F)F)cc3)cc2n1 |  | 168 nM |  |  |  | 
CNc1nc(NCCN2CCOCC2)c2sc(-c3ccc(C(F)(F)F)cc3)cc2n1 | 121 nM | 80 nM | 213 µg/mL (≈ 487 µM) | 42 µg/mL (≈ 96 µM) | 51% | 
Nc1nc(NC2CCS(=O)(=O)CC2)c2sc(-c3ccc(C(F)(F)F)cc3)cc2n1 |  | 678 nM |  |  |  | 
CNc1nc(NC2CCOCC2)c2sc(-c3ccc(C(F)(F)F)cc3)cc2n1 | 140 nM | 47 nM | < 5 µg/mL | < 5 µg/mL | 100% | 
CNc1nc(NCCCO)c2sc(-c3ccc(C(F)(F)F)cc3)cc2n1 | 233 nM | 111 nM |  |  |  | 
Nc1nc(NC2CNC2)c2sc(-c3ccc(C(F)(F)F)cc3)cc2n1 |  | 936 nM |  |  |  | 

SMILES | IC50 [1] | IC50 [2] | solubility [3] | solubility [4] | remaining at 0.5 h, 0.1 µM [7] | further results
CN(C)CCCNc1nc(N2CCNCC2)nc2cc(-c3ccc(C(F)(F)F)cc3)sc12 |  | 164 nM | 198 µg/mL (≈ 426 µM) | 178 µg/mL (≈ 383 µM) |  | half-life at 0.1 µM [5]: > 1.67 h; microsomal CLint at 0.1 µM [6]: < 17 µL/min/mg
Nc1nc(NC2CCCNC2)c2sc(-c3ccc(C(F)(F)F)cc3)cc2n1 (centres undefined) |  | 36 nM | 125 µg/mL (≈ 318 µM) | 125 µg/mL (≈ 318 µM) | 69% | 
CNc1nc(N)c2sc(-c3ccc(C(F)(F)F)cc3)cc2n1 |  | 1160 nM | > 100 µg/mL | 3.1 µg/mL (≈ 9.56 µM) |  | chromatographic logD [10]: 3.4
CS(=O)(=O)c1ccc(-c2nc(N3CCNCC3)nc3cc(-c4ccc(C(F)(F)F)cc4)sc23)cc1 |  | 1460 nM | 174 µg/mL (≈ 336 µM) | < 5 µg/mL |  | 
CN(C)CCCNc1nc(N(C)C)nc2cc(-c3ccc(C(F)(F)F)cc3)sc12 |  | 100 nM | 212 µg/mL (≈ 501 µM) | 168 µg/mL (≈ 397 µM) | 66% | 
N#CC1CCN(c2nc(N)nc3cc(-c4ccc(C(F)(F)F)cc4)sc23)CC1 |  | > 2480 nM |  |  |  | 
Nc1nc(N2CCC(N)CC2)c2sc(-c3ccc(C(F)(F)F)cc3)cc2n1 | 33 nM | 20 nM | 134 µg/mL (≈ 341 µM) | 134 µg/mL (≈ 341 µM) | 100% | IC50 [17]: 6100 nM; AUC(0-t) at 24 h [12]: 21.6 µM·h; Cmax [13]: 1360 nM; MSD [9]: 26 days; Activity [14]: Non-toxic; AUC/dose [15]: 2.63 min.ug/ml/(mg/kg); chromatographic logD [10]: 2.4; half-life at 0.1 µM [5]: > 2.5 h; Ratio IC50 [16]: >100; microsomal CLint at 0.1 µM [6]: < 11.6 µL/min/mg; Activity [11]: 99.8%
COc1nc(NCCCN(C)C)c2sc(-c3ccc(C(F)(F)F)cc3)cc2n1 | 1400 nM | 1390 nM | 214 µg/mL (≈ 521 µM) | < 5 µg/mL |  | half-life at 0.1 µM [5]: > 1.67 h; microsomal CLint at 0.1 µM [6]: < 17 µL/min/mg
Nc1nc(NC2CCNC2)c2sc(-c3ccc(C(F)(F)F)cc3)cc2n1 (centres undefined) | 116 nM | 100 nM | 155 µg/mL (≈ 409 µM) | 155 µg/mL (≈ 409 µM) |  | IC50 [17]: 2400 nM; half-life at 0.1 µM [5]: > 2.5 h; microsomal CLint at 0.1 µM [6]: < 11.6 µL/min/mg
CNc1nc(N2CCNCC2)c2sc(-c3ccc(C(F)(F)F)cc3)cc2n1 |  | 95 nM |  |  |  | 
CNc1nc(NCC(F)(F)F)c2sc(-c3ccc(C(F)(F)F)cc3)cc2n1 | 138 nM | 47 nM | 28 µg/mL (≈ 68.9 µM) | < 5 µg/mL | 75% | IC50 [17]: > 33000 nM
CNc1nc(NC(C)(C)C)c2sc(-c3ccc(C(F)(F)F)cc3)cc2n1 |  | 116 nM | 1.6 µg/mL (≈ 4.21 µM) | < 1.6 µg/mL |  | chromatographic logD [10]: > 5.3; half-life at 0.1 µM [5]: 2.07 h; microsomal CLint at 0.1 µM [6]: 14 µL/min/mg
C[C@H]1[C@H](OC(=O)CCC(=O)O)O[C@@H]2O[C@@]3(C)CC[C@H]4[C@H](C)CC[C@@H]1[C@@]24OO3 [ARTESUNATE] | 3 nM | 4 nM |  |  |  | 
CN(C)CCCNc1nc(N2CCOCC2)nc2cc(-c3ccc(C(F)(F)F)cc3)sc12 |  | > 2150 nM | 211 µg/mL (≈ 453 µM) | < 5 µg/mL | 92% | 
Nc1nc(N2CCC(F)(F)CC2)c2sc(-c3ccc(C(F)(F)F)cc3)cc2n1 |  | > 2380 nM |  |  |  | 
CNc1nc(NCCCN2CCOCC2)c2sc(-c3ccc(C(F)(F)F)cc3)cc2n1 |  | 43 nM | 196 µg/mL (≈ 434 µM) | 96 µg/mL (≈ 213 µM) |  | half-life at 0.1 µM [5]: 0.398 h; microsomal CLint at 0.1 µM [6]: 72.4 µL/min/mg
CNc1nc(N2CCC(N)CC2)c2sc(-c3ccc(C(F)(F)F)cc3)cc2n1 |  | 42 nM | > 200 µg/mL | 17 µg/mL (≈ 41.7 µM) | 93% | Activity [8]: Non-toxic; AUC(0-t) at 24 h [12]: 78.2 µM·h; Cmax [13]: 3690 nM; MSD [9]: 7 days; Activity [14]: Non-toxic; AUC/dose [15]: 7.63 min.ug/ml/(mg/kg); Ratio IC50 [16]: >100; Activity [11]: 81%
CNc1nc(-c2ccc(C(F)(F)F)cc2)c2sc(-c3ccc(C(F)(F)F)cc3)cc2n1 |  | > 2210 nM |  |  |  | 
CN1CCC(Nc2nc(N)nc3cc(-c4ccc(C(F)(F)F)cc4)sc23)CC1 |  | 50 nM | 147 µg/mL (≈ 361 µM) | 147 µg/mL (≈ 361 µM) | 95% | 
